Screens as filed in PubChem BioAssay.
AF4-AF9 inh: blocks AF4 peptide binding to human AF9; 350,000 tested, 0.47% active; AlphaScreen, biotin-AF4 peptide binding to FLAG-AF9; inhibition, % at 10 µM; P42568; AID 651704;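 active = every replicate reaching a set inhibition limit, whatever the replicate mean, cut at about 25% in these data; inconclusive = mean inhibition reaches that limit but some replicates miss it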;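 note: 0% = plate neutral control median and 100% = total signal loss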
ERp5 block: ERp5 (human) disulfide isomerase inhibition; Q15084; ERp5 insulin aggregation, absorbance 650 nm, 90 min; inhibition, % at 9.99 µM; 350,000 tested, 0.05% active;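 active = mean replicate inhibition above about 25%, with every replicate also reaching it, limit read from the data, passing the limit was not always enough; inconclusive = only one of those two criteria met; inactive = neither criterion met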
Target sequence (Q15084 whole entry, looked up): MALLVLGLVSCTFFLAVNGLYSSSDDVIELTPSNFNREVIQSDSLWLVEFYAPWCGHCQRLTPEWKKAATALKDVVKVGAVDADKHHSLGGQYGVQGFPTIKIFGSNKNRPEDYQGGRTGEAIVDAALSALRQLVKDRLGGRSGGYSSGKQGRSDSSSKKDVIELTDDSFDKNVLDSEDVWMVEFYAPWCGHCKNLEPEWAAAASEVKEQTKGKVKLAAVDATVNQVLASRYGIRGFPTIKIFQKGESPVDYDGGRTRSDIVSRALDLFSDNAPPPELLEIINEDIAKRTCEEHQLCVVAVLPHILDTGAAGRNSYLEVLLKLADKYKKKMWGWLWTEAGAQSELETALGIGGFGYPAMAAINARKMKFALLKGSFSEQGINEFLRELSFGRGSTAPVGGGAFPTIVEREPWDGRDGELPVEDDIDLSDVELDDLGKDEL
ARNT TACC3 PPI: disruptors of human ARNT/TACC3 interaction. Q9Y6A5. AlphaScreen His-ARNT PAS-B/GST-TACC3 binding, luminescence; TACC3 fragment carries E629A point mutation. inhibition, % at 9.99 µM. 390,000 tested, 0.66% active. AID 623870;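 active = mean inhibition of replicates at least 50% and at least half of replicates each reaching 50%; inconclusive = half or more replicates reach 50% but mean below 50%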;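 note: 0% = complete ARNT plus TACC3 wells and 100% = ARNT alone without TACC3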
PDI inh: inhibitors of human protein disulfide isomerase. P07237. 350,000 tested, 0.052% active. inhibition, % at 10 µM. PDI insulin aggregation turbidity, A650, 90 min;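 active = mean inhibition across replicates of 30% or more, whatever share of single replicates reach that level; inconclusive = mean inhibition below 30% while every single replicate reaches 30%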
FN deposition inh: fibronectin deposition inhibition | AH1F fibroblasts, Alexa488-fibronectin deposition fluorescence, overnight | inhibition, % at 12.6 µM | 350,000 tested, 0.086% active | AID 743247;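 active = mean inhibition across replicates of 30% or more, regardless of how many single replicates reach that level; inconclusive = mean under 30% yet at least half of replicates reach 30%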;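 note: positive control wells lacked labelled fibronectin entirely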
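Material: AH1F fibroblast monolayer depositing Alexa488-labelled fibronectin into matrix | Input: 10000 AH1F cells/well | Medium: DMEM plus 2% serum, read in PBS | Reagent: Alexa488-fibronectin, 24 nM final in well | Compound dosing: One dose per compound, pinned | Schedule: 1 h adhesion, overnight exposure | Measured by: Fluorescence at 485 nm excitation, 525 nm emission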
FGF22 binding: FGF22 (human) thermal shift binding; AID 651658; Q9HCT0; recombinant FGF22 thermal shift, SYPRO orange fluorescence; percent of sucrose octasulfate shift, DMSO zero; 340,000 tested, 1.5% active; activity (Tm shift, normalised), % at 9.99 µM;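 active = mean Tm shift, scaled 0 neutral to 100 positive control, at about 1.3% or above, every replicate too, limit read from the data; inconclusive = no clear call, values can overlap the other calls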
Target sequence (Q9HCT0 whole entry, looked up): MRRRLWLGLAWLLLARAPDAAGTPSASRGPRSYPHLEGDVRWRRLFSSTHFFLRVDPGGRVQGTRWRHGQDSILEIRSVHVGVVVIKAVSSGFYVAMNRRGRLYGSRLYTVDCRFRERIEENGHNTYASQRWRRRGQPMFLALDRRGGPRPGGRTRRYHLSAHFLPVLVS
* hit, by the source's call; ? = inconclusive; . = no result given; ! = a repeat was not active. Only some compounds are listed: those with a hit (about 2.1% of all), similar ones and a draw of the others.

SMILES	AF4-AF9 inh	ERp5 block	ARNT TACC3 PPI	PDI inh	FN deposition inh	FGF22 binding
Oc1cc(O)c2c(c1)O[C@H](c1ccc(O)c(O)c1)[C@@H](O)C2	-0.1	-1.2	1.9	-1.6	-0.4	-0.5
Cc1ccc(S(=O)(=O)Nc2ccc3c(c2)C(=O)N([C@H](C)CO)C[C@H](C)[C@@H](CN(C)S(=O)(=O)c2ccc(Cl)cc2)OCCCC[C@H](C)O3)cc1	.	.	-3.0	.	-7.5	30.6*
O=C(Cn1c(C(F)(F)F)nc2ccccc21)N=Nc1c(O)[nH]c2ccc(Br)cc12	-4.1	2.3	.	5.6	2.0	43.1*
C[C@@H]1CN([C@H](C)CO)C(=O)c2cc(NC(=O)Nc3ccc(F)cc3)ccc2O[C@@H]1CN(C)S(=O)(=O)c1cn(C)cn1	-8.7	-2.0	.	.	.	-0.8
O=C(/C=C/c1cccnc1)c1cccc(O)c1	?	3.9	.	44.4*	-0.7	-0.1
O=C(NNS(=O)(=O)c1ccc(Br)cc1)c1sccc1-n1cccc1	-0.3	-16.4	-2.5	3.8	3.9	43.6*
C[C@H](CO)N1C[C@H](C)[C@H](CN(C)C(=O)Nc2cc(F)ccc2F)Oc2cc(/C=C/c3ccccc3)ccc2S1(=O)=O	1.1	-0.4	19.9	.	19.4	2.0*
Cc1sc2nc(-c3ccccn3)[nH]c(=O)c2c1-c1ccccc1	2.9	4.4	79.4*	12.2	0.1	0.3
CCN=c1scc(C)n1/N=C/c1cc(Br)c(O)c(Br)c1	9.6	-0.3	12.8	-0.3	0.6	43.1*
CCCNC(=O)C[C@H]1CC[C@@H]2[C@H](COc3ccc(NC(=O)c4ccc(Cl)cc4)cc3C(=O)N2C)O1	-1.4	-3.6	-3.8	.	6.3	0.0
NNC(=O)c1cc2ccccc2cc1O	.	.	9.1	1.8	-2.4	.
CCCc1cc(=O)n2[nH]c(C(F)(F)F)nc2n1	-1.4	2.2	-2.2	10.7	12.2	43.0*
C[C@H](CO)N1C[C@H](C)[C@H](CN(C)S(=O)(=O)c2cn(C)cn2)Oc2c(NS(C)(=O)=O)cccc2C1=O	-17.4	-1.7	-14.2	.	-7.8	-0.2
CCNC(=O)COC(=O)/C=C/c1cccc([N+](=O)[O-])c1	-1.4	5.6	-4.3	7.7	7.0	42.9*
Nc1nc(SCCO)[nH]c(=O)c1NC(=O)c1ccccc1F	-11.5	-1.8	0.7	9.8	-5.6	43.6*
O=C(O)c1cccc(NC(=S)NC(NC(=O)c2cccc([N+](=O)[O-])c2)C(Cl)(Cl)Cl)c1 (stereo not given)	-9.0	0.6	32.2	0.0	-1.1	2.8*
C[C@H](CO)N1C[C@H](C)[C@H](CN(C)S(=O)(=O)c2cccs2)OCCCC[C@H](C)Oc2ccc(NC(=O)C3CCCCC3)cc2C1=O	-1.7	-11.8	-0.1	.	.	0.2
CC(=O)Nc1ccc(S(=O)(=O)N2CCCC2C(=O)Nc2ccc(F)cc2)cc1 (stereo not given)	-1.3	-2.6	-0.3	-3.7	-10.7	-0.2
Cc1ccc(S(=O)(=O)Nc2cc(Cl)c(O)c3ncccc23)cc1	0.7	-0.4	47.8*	0.0	.	0.1
O=C1c2c(O)cc(O)cc2O[C@@]12c1c(cc(O)c3c1O[C@H](c1ccc(O)cc1)[C@@H](O)C3)O[C@@H]2c1ccc(O)cc1	.	-0.4	-21.1	41.0*	3.0	1.3
COC(=O)C[C@H]1CC[C@H]2[C@H](COc3ccc(NC(=O)Nc4cccc(Cl)c4)cc3C(=O)N2C)O1	1.3	4.6	24.8	.	-13.1	0.3
N#CC1(Nc2cccc(Cl)c2)CCCC1	-5.3	13.3	-5.7	-4.6	-4.3	43.0*
O=C(c1ccc2c(c1)N(Cc1ccccc1)CCS2)N1CCOCC1	-17.4	-1.7	-1.1	-5.2	-8.8	-0.1
CCn1ccnc1CNCc1ccc(OCC(O)CN(C)Cc2ccccc2)cc1 (stereo not given)	8.3	-1.8	46.8*	-15.8	1.2	0.5
O=c1cc(SCc2ccccc2)nc[nH]1	38.5*	0.8	-3.1	-1.2	-16.3	-0.1
SMILES	AF4-AF9 inh	ERp5 block	ARNT TACC3 PPI	PDI inh	FN deposition inh	FGF22 binding
O=C1c2ccccc2/C(=C\c2ccc(Br)nc2)N1c1ccccc1	9.5	-5.1	.	.	11.8	43.0*
O=C(C1CCCC1)N1CC2(C1)[C@@H](c1ccccc1)[C@H](CO)N2C(=O)c1cccnc1	-6.2	5.1	.	.	0.0	.
Cc1noc(C)c1NC(=O)Nc1ccc2c(c1)C(=O)N(C)[C@H]1CC[C@H](CC(=O)N[C@H]3CCN(Cc4ccccc4)C3)O[C@H]1CO2	3.4	?	7.2	.	9.8	0.2
Cn1c(-c2cccc(Br)c2)cnc1NCc1ccccc1O	26.2*	1.2	11.6	13.7	-0.7	-0.5
O=C(O)CCCCCN=Cc1c(O)c2ccccc2oc1=O	1.4	-11.6	1.2	1.4	7.9	.
CN(C)Cc1c(-c2ccc(Cl)cc2)nc2ccc(Cl)cn12	3.3	2.0	2.9	18.8	3.9	43.3*
Cc1ccc(S(=O)(=O)N(Cc2cccnc2)Cc2cc3ccccc3[nH]c2=O)cc1	29.2*	3.9	16.4	-1.6	3.0	42.2
CCOc1ccccc1C(=O)N[C@H](C(=O)NCc1ccccc1)C(C)C	-0.7	-0.1	-0.3	-1.2	.	43.2*
COc1ccc(Cl)cc1S(=O)(=O)N1CCCC1=O	1.3	-8.1	-7.0	-4.5	7.5	42.9*
C[C@H]1CN([C@@H](C)CO)C(=O)c2cccc(NC(=O)C3CCCCC3)c2O[C@H]1CN(C)Cc1ccncc1	-0.7	-1.1	-3.4	.	.	-0.1
COc1cccc(CNC(=O)c2cnc(-c3ccccn3)nc2C(F)(F)F)c1	.	.	.	-0.2	1.1	.
COc1cccc(-c2ccc([C@H]3[C@H]4CN(C(=O)C5CCC5)CC(=O)N4[C@H]3CO)cc2)c1	-2.9	23.6	.	.	3.7	.
O=C(/C=C/c1ccc(O)cc1)c1ccccc1	-3.1	-3.6	-2.2	-1.8	-5.1	1.3*
c1cncc(-c2ccnc3ncnn23)c1	-0.4	-5.5	1.9	7.6	-0.2	43.2*
Cc1cccc(C(=O)N/N=C/c2ccccn2)c1	.	.	54.0*	-2.2	2.7	.
CCS(=O)(=O)N[C@H]1C=C[C@@H](CC(=O)NC2Cc3ccccc3C2)O[C@@H]1CO	-1.3	-4.7	-2.5	.	-2.2	.
Cc1ccc(C)n1-c1ccc(C(=O)NCc2ccncc2)cc1	2.1	5.3	-3.9	3.3	6.8	44.0*
C[C@H]1CN([C@@H](C)CO)C(=O)c2cccc(NC(=O)CCCCCC(=O)Nc3ccccc3N)c2O[C@H]1CN(C)S(=O)(=O)c1ccc(F)cc1	-2.4	6.8	.	.	.	-0.5
CCCNC(=O)N1[C@H](CO)[C@@H](c2ccccc2)C12CN(C(=O)C1CCCCC1)C2	-1.3	0.9	.	.	5.0	-0.2
CCC(=O)Nc1ccc2c(c1)C(=O)N(C)C[C@H](OC)[C@@H](C)CN(C(=O)c1ccccn1)[C@@H](C)CO2	26.2*	-0.1	-6.1	.	-12.2	0.4
CC1(C(=O)NCCCN2CCOCC2)Oc2cccnc2NC1=O (stereo not given)	-0.1	2.2	-0.9	10.8	5.0	43.3*
C[C@@H]1CCCCO[C@@H](CN(C)C(=O)CCCN(C)C)[C@@H](C)CN([C@H](C)CO)C(=O)c2cc(NS(=O)(=O)c3cccs3)ccc2O1	-1.5	-2.0	-0.6	.	.	0.3
Cc1cccc(S(=O)(=O)N[C@@H]2CC[C@H](CCNC(=O)c3cnccn3)O[C@H]2CO)c1	-0.8	11.3	0.5	.	5.0	0.0
O=C(NN=C1CCCC1)c1cc(Br)ccc1O	0.1	-19.4	4.4	3.0	0.0	0.0
